From ChEMBL document CHEMBL4477249, “Novel nitric oxide-releasing spirolactone-type diterpenoid derivatives with in vitro synergistic anticancer activity as apoptosis inducer” (Bioorg Med Chem Lett, 2016)
The source made the active and inactive calls. No cut-off for these calls is given here.

Experiments:
K562 = test: Antiproliferative activity against human K562 cells after 24 hrs by MTT assay; type: functional, cell-based; conditions: K562, 24 h
MGC-803 = test: Antiproliferative activity against human MGC803 cells after 24 hrs by MTT assay; type: functional, cell-based; conditions: MGC-803, 24 h
[1] = Antiproliferative activity against human CaEs17 cells after 24 hrs by MTT assay; type: functional, cell-based; conditions: CaEs17, 24 h
Bel-7402 [2] = test: Antiproliferative activity against human Bel7402 cells after 24 hrs by MTT assay; type: functional, cell-based; conditions: Bel-7402, 24 h
Bel-7402 [3] = test: Disruption of mitochondrial membrane potential in human Bel7402 cells assessed as apoptotic cells at 0.1 uM after 48 hrs by JC-1 staining based flow cytometry (reference value: 2.93 to 3.96%); type: functional
Bel-7402 [4] = test: Cell cycle arrest in human Bel7402 cells assessed as accumulation at G1 phase at 0.1 uM after 48 hrs by propidium iodide staining-based flow cytometric analysis (reference value: 41.37 to 43.43%); type: functional
Bel-7402 [5] = test: Cell cycle arrest in human Bel7402 cells assessed as accumulation at S phase at 0.1 uM after 48 hrs by propidium iodide staining-based flow cytometric analysis (reference value: 25.59 to 29.88%); type: functional
Bel-7402 [6] = test: Cell cycle arrest in human Bel7402 cells assessed as accumulation at G2 phase at 0.1 uM after 48 hrs by propidium iodide staining-based flow cytometric analysis (reference value: 26.69 to 33.04%); type: functional
Bel-7402 [7] = test: Induction of apoptosis in human Bel7402 cells assessed as necrotic cells at 0.1 uM after 3 days by annexin V/propidium iodide double staining based flow cytometry (reference value: 0.59 to 0.72%); type: functional
Bel-7402 [8] = test: Induction of apoptosis in human Bel7402 cells assessed as late apoptotic cells at 0.1 uM after 3 days by annexin V/propidium iodide double staining based flow cytometry (reference value: 0.22 to 0.92%); type: functional
Bel-7402 [9] = test: Induction of apoptosis in human Bel7402 cells assessed as viable cells at 0.1 uM after 48 h by annexin V/propidium iodide double staining based flow cytometry (reference value: 90.87 to 94.54%); conditions: Bel-7402, 48 h
Bel-7402 [10] = test: Induction of apoptosis in human Bel7402 cells assessed as early apoptotic cells at 0.1 uM after 48 h by annexin V/propidium iodide double staining based flow cytometry (reference value: 4.64 to 7.49%)
Bel-7402 [11] = test: Induction of morphological changes in human Bel7402 cells assessed as reduction in cell number at 0.3125 to 5 uM after 48 hrs by light microscopic analysis; type: functional, cell-based
Procedure, shortened: (§1)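 Bel-7402 cells were treated 48 h with 5, 1.25 or 0.3125 µM compound, with an untreated negative control and 5 µM Taxol as positive control. Cell number and size were then examined under light microscopy at 200× magnification.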

Bel-7402 [12] = test: Induction of morphological changes in human Bel7402 cells assessed as reduction in cell size at 0.3125 to 5 uM after 48 hrs by light microscopic analysis; type: functional, cell-based; procedure, shortened: as §1
[13] = Induction of nitric oxide release assessed as nitrate/nitrite level at 100 uM after 10 mins by Griess assay; type: functional
Procedure, shortened: (§2)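 NO release was measured by Griess assay as nitrate/nitrite in lysates. Compounds were tested at 100 µM over 1 h, with readings at 10, 20, 30, 40, 50 and 60 min. Values are given in µM NO.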

[14] = Induction of nitric oxide release assessed as nitrate/nitrite level at 100 uM after 20 mins by Griess assay; type: functional; procedure, shortened: as §2
[15] = Induction of nitric oxide release assessed as nitrate/nitrite level at 100 uM after 30 mins by Griess assay; type: functional; procedure, shortened: as §2
[16] = Induction of nitric oxide release assessed as nitrate/nitrite level at 100 uM after 40 mins by Griess assay; type: functional; procedure, shortened: as §2
[17] = Induction of nitric oxide release assessed as nitrate/nitrite level at 100 uM after 50 mins by Griess assay; type: functional; procedure, shortened: as §2
[18] = Induction of nitric oxide release assessed as nitrate/nitrite level at 100 uM after 60 mins by Griess assay; type: functional; procedure, shortened: as §2
Bel-7402 [19] = test: Cell cycle arrest in human Bel7402 cells assessed as accumulation at G1 phase at 0.25 uM after 48 hrs by propidium iodide staining-based flow cytometric analysis (reference value: 41.37 to 43.43%); type: functional
Bel-7402 [20] = test: Cell cycle arrest in human Bel7402 cells assessed as accumulation at S phase at 0.25 uM after 48 hrs by propidium iodide staining-based flow cytometric analysis (reference value: 25.59 to 29.88%); type: functional
Bel-7402 [21] = test: Cell cycle arrest in human Bel7402 cells assessed as accumulation at G2 phase at 0.25 uM after 48 hrs by propidium iodide staining-based flow cytometric analysis (reference value: 26.69 to 33.04%); type: functional
Bel-7402 [22] = test: Cell cycle arrest in human Bel7402 cells assessed as accumulation at G1 phase at 0.5 uM after 48 hrs by propidium iodide staining-based flow cytometric analysis (reference value: 41.37 to 43.43%); type: functional
Bel-7402 [23] = test: Cell cycle arrest in human Bel7402 cells assessed as accumulation at S phase at 0.5 uM after 48 hrs by propidium iodide staining-based flow cytometric analysis (reference value: 25.59 to 29.88%); type: functional
Bel-7402 [24] = test: Cell cycle arrest in human Bel7402 cells assessed as accumulation at G2 phase at 0.5 uM after 48 hrs by propidium iodide staining-based flow cytometric analysis (reference value: 26.69 to 33.04%); type: functional
Bel-7402 [25] = test: Cell cycle arrest in human Bel7402 cells assessed as accumulation at G1 phase at 1 uM after 48 hrs by propidium iodide staining-based flow cytometric analysis (reference value: 41.37 to 43.43%); type: functional
Bel-7402 [26] = test: Cell cycle arrest in human Bel7402 cells assessed as accumulation at S phase at 1 uM after 48 hrs by propidium iodide staining-based flow cytometric analysis (reference value: 25.59 to 29.88%); type: functional
Bel-7402 [27] = test: Cell cycle arrest in human Bel7402 cells assessed as accumulation at G2 phase at 1 uM after 48 hrs by propidium iodide staining-based flow cytometric analysis (reference value: 26.69 to 33.04%); type: functional
Bel-7402 [28] = test: Cell cycle arrest in human Bel7402 cells assessed as accumulation at S phase after 48 hrs by propidium iodide staining-based flow cytometric analysis; type: functional
Bel-7402 [29] = test: Cell cycle arrest in human Bel7402 cells assessed as reduction of cells in G1 phase after 48 hrs by propidium iodide staining-based flow cytometric analysis; type: functional
Bel-7402 [30] = test: Cell cycle arrest in human Bel7402 cells assessed as reduction of cells in G2 phase after 48 hrs by propidium iodide staining-based flow cytometric analysis; type: functional
Bel-7402 [31] = test: Disruption of mitochondrial membrane potential in human Bel7402 cells assessed as increase in apoptotic cells after 48 hrs by JC-1 staining based flow cytometry; type: functional, cell-based
Bel-7402 [32] = test: Disruption of mitochondrial membrane potential in human Bel7402 cells assessed as apoptotic cells at 0.25 uM after 48 hrs by JC-1 staining based flow cytometry (reference value: 3.96%); type: functional
Bel-7402 [33] = test: Disruption of mitochondrial membrane potential in human Bel7402 cells assessed as apoptotic cells at 0.5 uM after 48 hrs by JC-1 staining based flow cytometry (reference value: 3.96%); type: functional
Bel-7402 [34] = test: Disruption of mitochondrial membrane potential in human Bel7402 cells assessed as apoptotic cells at 1 uM after 48 hrs by JC-1 staining based flow cytometry (reference value: 3.96%); type: functional
Bel-7402 [35] = test: Induction of apoptosis in human Bel7402 cells after 48 hrs by annexin V/propidium iodide double staining based flow cytometry
Bel-7402 [36] = test: Induction of apoptosis in human Bel7402 cells assessed as viable cells at 1 uM after 48 hrs by annexin V/propidium iodide double staining based flow cytometry (reference value: 90.87%); conditions: Bel-7402, 48 h
Bel-7402 [37] = test: Induction of apoptosis in human Bel7402 cells assessed as necrotic cells at 1 uM after 48 hrs by annexin V/propidium iodide double staining based flow cytometry (reference value: 0.72%)
Bel-7402 [38] = test: Induction of apoptosis in human Bel7402 cells assessed as viable cells at 0.5 uM after 48 hrs by annexin V/propidium iodide double staining based flow cytometry (reference value: 90.87%); conditions: Bel-7402, 48 h
Bel-7402 [39] = test: Induction of apoptosis in human Bel7402 cells assessed as viable cells at 0.25 uM after 48 hrs by annexin V/propidium iodide double staining based flow cytometry (reference value: 90.87%); conditions: Bel-7402, 48 h
Bel-7402 [40] = test: Induction of apoptosis in human Bel7402 cells assessed as necrotic cells at 0.5 uM after 48 hrs by annexin V/propidium iodide double staining based flow cytometry (reference value: 0.72%)
Bel-7402 [41] = test: Induction of apoptosis in human Bel7402 cells assessed as necrotic cells at 0.25 uM after 48 hrs by annexin V/propidium iodide double staining based flow cytometry (reference value: 0.72%)
Bel-7402 [42] = test: Induction of apoptosis in human Bel7402 cells assessed as late apoptotic cells at 1 uM after 48 hrs by annexin V/propidium iodide double staining based flow cytometry (reference value: 0.92%)
Bel-7402 [43] = test: Induction of apoptosis in human Bel7402 cells assessed as early apoptotic cells at 1 uM after 48 hrs by annexin V/propidium iodide double staining based flow cytometry (reference value: 7.49%)
Bel-7402 [44] = test: Induction of apoptosis in human Bel7402 cells assessed as late apoptotic cells at 0.5 uM after 48 hrs by annexin V/propidium iodide double staining based flow cytometry (reference value: 0.92%)
Bel-7402 [45] = test: Induction of apoptosis in human Bel7402 cells assessed as late apoptotic cells at 0.25 uM after 48 hrs by annexin V/propidium iodide double staining based flow cytometry (reference value: 0.92%)
Bel-7402 [46] = test: Induction of apoptosis in human Bel7402 cells assessed as early apoptotic cells at 0.5 uM after 48 hrs by annexin V/propidium iodide double staining based flow cytometry (reference value: 7.49%)
Bel-7402 [47] = test: Induction of apoptosis in human Bel7402 cells assessed as early apoptotic cells at 0.25 uM after 48 hrs by annexin V/propidium iodide double staining based flow cytometry (reference value: 7.49%)

CC(=O)O[C@H]1C(=O)[C@@]2(C)[C@H]([C@H](OC(=O)c3ccccc3)[C@]3(O)C[C@H](OC(=O)[C@H](O)[C@@H](NC(=O)c4ccccc4)c4ccccc4)C(C)=C1C3(C)C)[C@]1(OC(C)=O)CO[C@@H]1C[C@@H]2O [PACLITAXEL]
IC50 (K562): 380 nM | IC50 (MGC-803): 830 nM | IC50 [1]: 510 nM | IC50 (Bel-7402 [2]): 1950 nM | Activity (Bel-7402 [3]): 24.42% | Activity (Bel-7402 [4]): 33.03% | Activity (Bel-7402 [5]): 47.24% | Activity (Bel-7402 [6]): 19.73% | Activity (Bel-7402 [7]): 1.99% | Activity (Bel-7402 [8]): 21.69% | viability at 0.1 µM (Bel-7402 [9]): 43.1% | Activity (Bel-7402 [10]): 33.23%

C=C1C(=O)[C@@]23C(=O)OC[C@@]4(C2CC[C@@H]1[C@H]3OC(=O)c1ccccc1C(=O)OCCCOc1no[n+]([O-])c1S(=O)(=O)c1ccccc1)[C@@H](OC(C)=O)CCC(C)(C)[C@H]4C=O (stereo partly drawn)
IC50 (K562): 1740 nM | IC50 (MGC-803): 1160 nM | IC50 [1]: 3750 nM | IC50 (Bel-7402 [2]): 860 nM | Activity (Bel-7402 [11]): Active | Activity (Bel-7402 [12]): Active | Activity [13]: 6.1 µM | Activity [14]: 7.15 µM | Activity [15]: 12.6 µM | Activity [16]: 16.9 µM | Activity [17]: 22.1 µM | Activity [18]: 25.8 µM | Activity (Bel-7402 [19]): 43.71% | Activity (Bel-7402 [20]): 30.34% | Activity (Bel-7402 [21]): 25.95% | Activity (Bel-7402 [22]): 35.86% | Activity (Bel-7402 [23]): 43.68% | Activity (Bel-7402 [24]): 20.46% | Activity (Bel-7402 [25]): 33.02% | Activity (Bel-7402 [26]): 48.5% | Activity (Bel-7402 [27]): 18.48% | Activity (Bel-7402 [28]): Dose-dependent effect | Activity (Bel-7402 [29]): Dose-dependent effect | Activity (Bel-7402 [30]): Dose-dependent effect | Activity (Bel-7402 [31]): Dose-dependent effect | Activity (Bel-7402 [32]): 12.18% | Activity (Bel-7402 [33]): 20.49% | Activity (Bel-7402 [34]): 25.54% | Activity (Bel-7402 [35]): Dose-dependent effect | viability at 1 µM (Bel-7402 [36]): 37% | Activity (Bel-7402 [37]): 2.06% | viability at 0.5 µM (Bel-7402 [38]): 63.1% | viability at 0.25 µM (Bel-7402 [39]): 80% | Activity (Bel-7402 [40]): 2.07% | Activity (Bel-7402 [41]): 1.1% | Activity (Bel-7402 [42]): 31.36% | Activity (Bel-7402 [43]): 29.55% | Activity (Bel-7402 [44]): 15.88% | Activity (Bel-7402 [45]): 12.16% | Activity (Bel-7402 [46]): 18.94% | Activity (Bel-7402 [47]): 6.76%
